Here are results for 21 compounds from ChEMBL document CHEMBL2424550, “Discovery of cyclic sulfoxide hydroxyethylamines as potent and selective β-site APP-cleaving enzyme 1 (BACE1) inhibitors: structure based design and in vivo reduction of amyloid β-peptides” (Bioorg Med Chem Lett, 2013).

Data set [1] in a line: Dissociation constant, pKa of the compound. The class given is physicochemical. In short, it runs like this:
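Measured by multi-wavelength UV spectroscopy across a linear pH gradient of 2–12 units.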

A short description of data set [2]: Apparent permeability of the compound in MDCK cells expressing human MDR1. The data set is classed as ADME, cell-based, Canis lupus familiaris. The following applies: dog. The gist of the method: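 Apparent permeability (Papp, […]) measured across MDR1-MDCK cell monolayers transfected with human MDR1.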
A short description of data set [3]: Lipophilicity, log P of the compound. The following applies: octanol/water. The class given is physicochemical.
The subject of data set [4] is Brain. As to the kind of experiment: Drug level in APP51/16 transgenic female mouse brain at 100 umol/kg, po after 4 hrs. The data set is classed as ADME, organism-based. The following applies: in vivo. In short, it runs like this:
(§1)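 APP51/16 transgenic mice received an oral suspension in water with 2% cremophor. Parent inhibitor measured 4 h post-dose in blood (nmol/mL) and brain (nmol/g).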

A short description of data set [5]: Clearance in human liver microsomes. The data set is classed as ADME, Microsome. The following applies: read-out: CLH. The gist of the method: (§2)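 Compounds incubated at 37 °C with human or mouse liver microsomes.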
In general terms: Liver microsomes are a subcellular fraction often used to study metabolism.

Data set [6] can be described thus: Drug level in APP51/16 transgenic female mouse blood at 100 umol/kg, po after 4 hrs. The data set is classed as ADME, organism-based. The following applies: whole blood, read-out: Drug uptake. The gist of the method: as §1
A short description of data set [7]: Clearance in mouse liver microsomes. The class given is ADME, Microsome. The following applies: read-out: CLH. The gist of the method:
as §2

A short description of data set [8]: Clearance in mouse. The data set is classed as ADME, organism-based. The following applies: in vivo.
Data set [9] in a line: Bioavailability in mouse. The data set is classed as ADME, organism-based. The following applies: in vivo.
Data set [10] is described as follows: Drug level in APP51/16 transgenic male mouse blood at 180 umol/kg, po after 4 hrs. The class given is ADME, organism-based. The following applies: whole blood, read-out: Drug uptake. In short, it runs like this: (§3)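 Inhibitor given orally to APP51/16 transgenic mice as a suspension in water with 2% cremophor; ritonavir (12.5 mg/kg po, 0.5 h before inhibitor) where noted. Blood concentration (nmol/mL) and brain concentration (nmol/g) determined 4 h after dosing.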

For data set [11], the system named is Brain. As to the kind of experiment: Drug level in APP51/16 transgenic male mouse brain at 180 umol/kg, po after 4 hrs. The following applies: in vivo. The data set is classed as ADME, organism-based. In short, it runs like this: as §3
The nature of data set [12]: Drug level in APP51/16 transgenic male mouse blood at 60 umol/kg, po after 4 hrs. The following applies: whole blood, read-out: Drug uptake. The data set is classed as ADME, organism-based. In short, it runs like this:
as §3

A short description of data set [13]: Drug level in APP51/16 transgenic male mouse blood at 100 umol/kg, po after 4 hrs. The following applies: whole blood, read-out: Drug uptake. The data set is classed as ADME, organism-based. In short, it runs like this:
as §3

For data set [14], the system named is Brain. As to the kind of experiment: Drug level in APP51/16 transgenic male mouse brain at 60 umol/kg, po after 4 hrs. The data set is classed as ADME, organism-based. The following applies: in vivo. In short, it runs like this: as §3
Data set [15] deals with Brain. As to the kind of experiment: Drug level in APP51/16 transgenic male mouse brain at 100 umol/kg, po after 4 hrs. The class given is ADME, organism-based. The following applies: in vivo. The gist of the method:
as §3

Usually pKa stands for the negative logarithm of the acid dissociation constant. A low value points to a group that gives up its proton readily. The term Papp denotes a coefficient for how fast a substance crosses the barrier. The term logP denotes a log measure of how a compound divides between an organic and an aqueous phase. Read a low logP as a more hydrophilic compound. As to `CC(C)(C)c1cccc(CN[C@H]2CS(=O)(=O)C[C@@H](Cc3cc(F)c(N)c(OC(C(F)(F)F)C(F)(F)F)c3)[C@@H]2O)c1`, the pKa in data set [1] was 5.7. Also, the Papp in [2] was determined as 4 ×10⁻⁶ cm/s. Further, in data set [3], the logP turned out to be 5.1.
In data set [4], `[2H]C([2H])(N[C@H]1C[S@+]([O-])C[C@@H](Cc2cc(F)c(N)c(O[C@H](COC)C(F)(F)F)c2)[C@@H]1O)c1cccc(C(C)C)c1` showed a Drug uptake of 0.3 nmol/g. Besides, the results for the microsomal CLint in data set [5] and in [7] were 600 µL/min/mg and 660 µL/min/mg, respectively. Moreover, the concentration at 4 h in data set [6] turned out to be 1500 nM. This compound also came in with a logP in data set [3] of 3.7.
In the case of `COC[C@@H](Oc1cc(C[C@@H]2C[S@@+]([O-])C[C@H](N[C@H](C)c3cccc(C(C)(C)C)c3)[C@H]2O)cc(F)c1N)C(F)(F)F`, the Drug uptake in data set [4] was determined as 0.7 nmol/g. Moreover, the values for the microsomal CLint in data set [5] and in data set [7] were 600 µL/min/mg and 730 µL/min/mg, respectively. The concentration at 4 h in [6] amounted to 5400 nM. The Papp in data set [2] was found to be 17 ×10⁻⁶ cm/s.
On to `COC[C@@H](Oc1cc(C[C@@H]2C[S@@+]([O-])C[C@H](NCc3cc(C(C)(C)C)ccc3F)[C@H]2O)cc(F)c1N)C(F)(F)F`, for which the microsomal CLint came out at 400 µL/min/mg in data set [5] and 580 µL/min/mg in data set [7]. Further, in data set [2], the Papp is 24 ×10⁻⁶ cm/s. Further, the logP in data set [3] amounted to 4.1.
In the case of `COC[C@@H](Oc1cc(C[C@@H]2C[S@@+]([O-])C[C@H](NCc3cccc(C(C)(C)CO)c3)[C@H]2O)cc(F)c1N)C(F)(F)F`, the microsomal CLint in data set [5] came to 80 µL/min/mg; in data set [7], 210 µL/min/mg. For the same compound, the Papp in data set [2] stood at 10 ×10⁻⁶ cm/s. In data set [3], the logP was determined as 3.4.
Take `COC[C@@H](Oc1cc(C[C@@H]2C[S@@+]([O-])C[C@H](NCc3cccc(C(C)(C)O)c3)[C@H]2O)cc(F)c1N)C(F)(F)F`: the microsomal CLint in [5] amounted to 40 µL/min/mg; in data set [7], 150 µL/min/mg. The Papp in [2] came to 8 ×10⁻⁶ cm/s.
For `COC[C@@H](Oc1cc(C[C@@H]2C[S@@+]([O-])C[C@H](NCc3cccc(OC(C)C)c3)[C@H]2O)cc(F)c1N)C(F)(F)F`, the microsomal CLint amounted to 280 µL/min/mg in data set [5] and 190 µL/min/mg in data set [7]. The Papp in data set [2] came to 21 ×10⁻⁶ cm/s. This compound returned a logP in data set [3] of 3.6.
Consider `COC[C@@H](Oc1cc(C[C@@H]2C[S@@+]([O-])C[C@H](NCc3cccc(OC(F)(F)F)c3)[C@H]2O)cc(F)c1N)C(F)(F)F`, for which the microsomal CLint in data set [5] was found to be 300 µL/min/mg; in data set [7], 180 µL/min/mg. In addition, in [2], the Papp stood at 31 ×10⁻⁶ cm/s. Further, the logP in data set [3] came out at 3.7.
Take `COC[C@@H](Oc1cc(C[C@@H]2C[S@@+]([O-])C[C@H](NCc3cnn(CC(C)(C)C)c3)[C@H]2O)cc(F)c1N)C(F)(F)F`: the microsomal CLint in data set [5] is 140 µL/min/mg; in [7] it was 380 µL/min/mg. In addition, the Papp in [2] was 10 ×10⁻⁶ cm/s. The logP in [3] was determined as 2.9.
The compound `COC[C@@H](Oc1cc(C[C@@H]2C[S@@+]([O-])C[C@H](NCc3cc(CC(C)(C)C)on3)[C@H]2O)cc(F)c1N)C(F)(F)F` displayed a pKa in data set [1] of 4.9. Moreover, the microsomal CLint was 580 µL/min/mg in data set [5] and 510 µL/min/mg in [7]. Moreover, the Papp in data set [2] stood at 19 ×10⁻⁶ cm/s. The logP in [3] was determined as 3.1.
As for `COC[C@@H](Oc1cc(C[C@@H]2C[S@@+]([O-])C[C@H](NCc3cc(C(C)(C)C)ccn3)[C@H]2O)cc(F)c1N)C(F)(F)F`, the figures for the microsomal CLint in [5] and in data set [7] were 140 µL/min/mg and 400 µL/min/mg, respectively. In addition, the Papp in data set [2] worked out at 19 ×10⁻⁶ cm/s. The lipophilicity (logP) in [3] came to 3.5.
By clearance is commonly meant the volume of plasma or blood freed of the substance per unit of time. A high value points to efficient removal. What is called bioavailability is the share of a dose that reaches the circulation, judged against a reference dose that is usually intravenous. `CC(C)(C)c1cccc(CN[C@H]2C[S@+]([O-])C[C@@H](Cc3cc(F)c(N)c(OC(C(F)(F)F)C(F)(F)F)c3)[C@@H]2O)c1`: the pKa in [1] turned out to be 6.7. Besides, the clearance in [8] was found to be 129 mL/min/kg. In addition, the Papp in data set [2] was 18 ×10⁻⁶ cm/s. In data set [9], this compound had a bioavailability of 14%. Further, the concentration at 4 h in data set [10] was determined as 900 nM. In [11], this compound yielded a Drug uptake of 0.8 nmol/g. The same compound registered a logP in data set [3] of 5.2.
In the case of `CC(C)(C)c1cccc(CN[C@H]2C[S@@+]([O-])C[C@@H](Cc3cc(F)c(N)c(OC(C(F)(F)F)C(F)(F)F)c3)[C@@H]2O)c1`, in data set [2], the Papp is 11 ×10⁻⁶ cm/s. In addition, the logP in [3] was 4.9.
For `COc1cc(C[C@@H]2C[S@@+]([O-])C[C@H](NCc3cccc(C(C)(C)C)c3)[C@H]2O)cc(F)c1N` the same measures were 22 ×10⁻⁶ cm/s and 3.5.
Regarding `CC(C)(C)c1cccc(CN[C@H]2C[S@+]([O-])C[C@@H](Cc3cc(F)c(N)c(OCC(F)(F)F)c3)[C@@H]2O)c1`, the values for the concentration at 4 h in data set [12], in data set [13] and in [10] were 800 nM, 2600 nM and 6100 nM, respectively. Besides, the Drug uptake in [14] is on record as 0.4 nmol/g; in [15], 0.7 nmol/g; in data set [11], 1.3 nmol/g. Besides, the Papp in data set [2] amounted to 19 ×10⁻⁶ cm/s. In addition, the logP in data set [3] stood at 4.3.
Regarding `COC[C@@H](Oc1cc(C[C@@H]2C[S@@+]([O-])C[C@H](NCc3cccc(C(C)(C)C)c3)[C@H]2O)cc(F)c1N)C(F)(F)F`, the figures for the concentration at 4 h in [12], in data set [13] and in data set [10] were 300 nM, 1000 nM and 3800 nM, respectively. Further, the Drug uptake was 0.1 nmol/g in data set [14], 0.2 nmol/g in data set [15] and 0.7 nmol/g in data set [11]. For the same compound, the microsomal CLint was determined as 500 µL/min/mg in [5] and 480 µL/min/mg in data set [7]. The apparent permeability (Papp) in [2] turned out to be 18 ×10⁻⁶ cm/s. The compound further gave a logP in [3] of 3.9.
As for `CC(C)(C)c1cccc(CN[C@H]2C[S@+]([O-])C[C@@H](Cc3cc(F)c(N)c(O[C@H](CO)C(F)(F)F)c3)[C@@H]2O)c1`, the Papp in data set [2] turned out to be 16 ×10⁻⁶ cm/s. In data set [3], this compound showed a logP of 3.7.
As to `CC(C)(C)c1cccc(CN[C@H]2C[S@+]([O-])C[C@@H](Cc3cc(O)c(N)c(F)c3)[C@@H]2O)c1`, the Papp in data set [2] was determined as 9 ×10⁻⁶ cm/s.
As to `COC[C@@H](Oc1cc(C[C@@H]2C[S+]([O-])C[C@H](N)[C@H]2O)cc(F)c1N)C(F)(F)F` (stereo not given in full), the microsomal CLint in data set [5] is 190 µL/min/mg; in data set [7], 180 µL/min/mg.
As to `[2H]C([2H])(N[C@H]1C[S@+]([O-])C[C@@H](Cc2cc(F)c(N)c(O[C@H](COC)C(F)(F)F)c2)[C@@H]1O)c1cccc(C(C)(C)C)c1`, the concentration at 4 h in [12] came to 400 nM. The Drug uptake in data set [14] amounted to 0.1 nmol/g. The microsomal CLint in [5] was 600 µL/min/mg; in data set [7], 530 µL/min/mg. Further, in [2], the Papp was found to be 19 ×10⁻⁶ cm/s.
Take `COC[C@@H](Oc1cc(C[C@@H]2C[S@@+]([O-])C[C@H](NCc3cccc(C(C)C)c3)[C@H]2O)cc(F)c1N)C(F)(F)F`: the Drug uptake in [4] was 0.2 nmol/g. The microsomal CLint came out at 690 µL/min/mg in data set [5] and 550 µL/min/mg in data set [7]. In addition, the concentration at 4 h in [6] is 1600 nM. Moreover, the Papp in data set [2] is 20 ×10⁻⁶ cm/s. The compound further came in with a logP in [3] of 3.7.
